# In publication PMC8052682 (Chemical communications (Cambridge, England), 2021):
# Tests used:
# [1] = tested on: MDA-MB-231 breast carcinoma cells; test: Wound-healing; type: cell-based; settings: wound-healing assay, 20-hour time span, six biological replicates
# Method in brief: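 Scratch-wound migration of MDA-MB-231 breast carcinoma cells followed over 20 h with test compounds (a glycopeptide, a peptide, or heparin) at several concentrations. Migration was scored as relative migration, and the concentration giving maximal inhibition of migration was noted.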
# integrin = settings: ref [3], [20]; cited from earlier work
substance,measurement,setting,value
heparin,concentration at which maximal inhibitory effect on migration is reached,[1],6 µM
same,integrin binding relative to heparan sulfate (in words),integrin,binds more tightly with integrin than heparan sulfate
